From ChEMBL document CHEMBL3877249, “Novel 2-aryl-4-(4'-hydroxyphenyl)-5H-indeno[1,2-b]pyridines as potent DNA non-intercalative topoisomerase catalytic inhibitors” (Eur J Med Chem, 2017)

Tests used:
[1] = Antiproliferative activity against human DU145 cells after 72 hrs by CCK8 assay; format: functional, cell-based; conditions: DU-145, 72 h
In short: (§1)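 Cells seeded at 2–4 × 10^4 per well, grown overnight in medium with 10% FBS at 37 °C and 5% CO2. After 4 h FBS starvation they were exposed to graded compound concentrations for 72 h. CCK-8 was added for a further 4 h and absorbance read at 450 nm. IC50 came from a four-parameter logistic fit.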

[2] = Antiproliferative activity against human HeLa cells after 72 hrs by CCK8 assay; format: functional, cell-based; in short: as §1
[3] = Antiproliferative activity against human HCT15 cells after 72 hrs by CCK8 assay; format: functional, cell-based; conditions: HCT-15, 72 h; in short: as §1
[4] = molecular target: DNA topoisomerase 2-alpha (Homo sapiens) (UniProt P11388); test: Inhibition of human DNA topoisomerase-2alpha at 100 uM using supercoiled pBR322 DNA as substrate after 30 mins by ethidium bromide staining based agarose gel electrophoresis relative to control
Chain of DNA topoisomerase 2-alpha (Homo sapiens) (P11388 whole entry): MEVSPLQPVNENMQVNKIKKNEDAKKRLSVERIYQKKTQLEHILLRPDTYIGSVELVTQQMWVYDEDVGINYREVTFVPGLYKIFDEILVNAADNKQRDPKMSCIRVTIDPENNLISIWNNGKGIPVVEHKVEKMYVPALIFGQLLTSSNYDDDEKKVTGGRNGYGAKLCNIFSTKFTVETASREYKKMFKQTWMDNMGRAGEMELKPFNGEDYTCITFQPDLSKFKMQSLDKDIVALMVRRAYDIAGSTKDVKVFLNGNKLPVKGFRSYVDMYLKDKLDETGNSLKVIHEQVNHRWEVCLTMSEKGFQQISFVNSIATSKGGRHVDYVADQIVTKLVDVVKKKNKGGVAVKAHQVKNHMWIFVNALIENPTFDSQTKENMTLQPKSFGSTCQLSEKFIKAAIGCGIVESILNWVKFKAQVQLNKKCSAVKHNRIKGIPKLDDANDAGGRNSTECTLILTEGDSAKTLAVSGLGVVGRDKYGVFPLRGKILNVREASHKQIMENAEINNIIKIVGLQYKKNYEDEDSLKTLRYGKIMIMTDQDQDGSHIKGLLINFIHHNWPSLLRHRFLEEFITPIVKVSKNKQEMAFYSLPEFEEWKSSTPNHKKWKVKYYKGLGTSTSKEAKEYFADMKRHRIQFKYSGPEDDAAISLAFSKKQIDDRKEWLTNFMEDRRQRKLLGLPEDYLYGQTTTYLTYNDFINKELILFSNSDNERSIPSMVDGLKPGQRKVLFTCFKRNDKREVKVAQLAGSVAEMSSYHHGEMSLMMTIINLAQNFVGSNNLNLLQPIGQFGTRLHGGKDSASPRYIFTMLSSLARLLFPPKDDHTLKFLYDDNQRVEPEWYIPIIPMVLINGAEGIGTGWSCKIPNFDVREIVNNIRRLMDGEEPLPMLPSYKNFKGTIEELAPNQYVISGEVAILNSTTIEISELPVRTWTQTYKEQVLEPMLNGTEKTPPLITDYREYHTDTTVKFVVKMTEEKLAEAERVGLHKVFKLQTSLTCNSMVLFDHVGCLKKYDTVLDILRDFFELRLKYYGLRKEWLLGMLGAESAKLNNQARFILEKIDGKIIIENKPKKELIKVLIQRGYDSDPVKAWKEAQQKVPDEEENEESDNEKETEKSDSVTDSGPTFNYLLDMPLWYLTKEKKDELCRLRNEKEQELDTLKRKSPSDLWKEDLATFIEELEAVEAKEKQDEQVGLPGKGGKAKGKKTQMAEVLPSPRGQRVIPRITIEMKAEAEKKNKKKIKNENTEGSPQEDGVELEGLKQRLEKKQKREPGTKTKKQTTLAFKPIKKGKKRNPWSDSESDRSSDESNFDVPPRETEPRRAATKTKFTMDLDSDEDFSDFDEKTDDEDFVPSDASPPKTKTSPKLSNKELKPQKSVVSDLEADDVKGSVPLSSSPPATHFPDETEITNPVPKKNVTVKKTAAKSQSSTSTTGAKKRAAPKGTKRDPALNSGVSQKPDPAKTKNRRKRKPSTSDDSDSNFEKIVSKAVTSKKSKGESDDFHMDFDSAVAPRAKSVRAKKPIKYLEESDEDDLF
In short: (§2)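 Human topo IIα, 1 unit set by full relaxation of pBR322, with 100 ng pBR322 for 30 min in 10 mM Tris-HCl pH 7.9, 50 mM NaCl, 5 mM MgCl2, 1 mM EDTA and BSA. Stop was with EDTA. Screening was at 100 µM, with retest at 20 µM if inhibition exceeded 30%. Gel was 1% agarose at 25 V for 4 h in TAE, stained with ethidium bromide. Mean ± S.D. from three experiments in triplicate.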

[5] = molecular target: T1, DNA topoisomerase 1 (Homo sapiens) (UniProt P11387); test: Inhibition of human DNA topoisomerase-1 at 100 uM using supercoiled pBR322 DNA as substrate after 30 mins by ethidium bromide staining based agarose gel electrophoresis relative to control
T1 sequence (whole entry): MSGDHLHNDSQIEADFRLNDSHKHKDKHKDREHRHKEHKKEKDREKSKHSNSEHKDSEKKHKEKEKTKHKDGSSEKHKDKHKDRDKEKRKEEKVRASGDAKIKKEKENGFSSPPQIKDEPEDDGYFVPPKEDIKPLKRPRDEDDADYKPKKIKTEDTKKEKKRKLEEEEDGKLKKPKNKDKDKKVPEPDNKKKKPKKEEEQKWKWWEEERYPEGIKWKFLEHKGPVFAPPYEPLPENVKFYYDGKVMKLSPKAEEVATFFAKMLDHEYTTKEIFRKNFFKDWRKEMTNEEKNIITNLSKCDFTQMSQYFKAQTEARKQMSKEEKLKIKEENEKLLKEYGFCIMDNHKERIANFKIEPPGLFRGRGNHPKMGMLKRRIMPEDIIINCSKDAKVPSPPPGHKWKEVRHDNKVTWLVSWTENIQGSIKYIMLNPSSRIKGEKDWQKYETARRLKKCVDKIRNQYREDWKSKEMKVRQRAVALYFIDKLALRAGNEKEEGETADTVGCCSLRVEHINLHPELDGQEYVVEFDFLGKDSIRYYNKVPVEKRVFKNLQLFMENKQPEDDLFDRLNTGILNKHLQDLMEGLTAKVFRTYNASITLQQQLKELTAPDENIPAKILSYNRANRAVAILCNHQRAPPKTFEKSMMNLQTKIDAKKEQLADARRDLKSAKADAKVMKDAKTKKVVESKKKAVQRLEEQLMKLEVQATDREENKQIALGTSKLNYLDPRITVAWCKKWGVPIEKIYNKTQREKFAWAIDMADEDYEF
In short: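 Recombinant human topo I, 1 unit (the amount that fully relaxes supercoiled pBR322), with 100 ng pBR322 DNA at 37 °C for 30 min in 10 mM Tris-HCl pH 7.9, 150 mM NaCl, 0.1% BSA. Compounds were screened at 100 µM, and those above 30% inhibition were retested at 20 µM. Products ran on 1% agarose at 15 V for 7 h in TAE with ethidium bromide staining. Mean ± S.D. from three experiments in triplicate.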

[6] = molecular target: DNA topoisomerase 2-alpha (Homo sapiens) (UniProt P11388); test: Inhibition of human DNA topoisomerase-2alpha at 20 uM using supercoiled pBR322 DNA as substrate after 30 mins by ethidium bromide staining based agarose gel electrophoresis relative to control; in short: as §2
[7] = Antiproliferative activity against human T47D cells after 72 hrs by CCK8 assay; format: functional, cell-based; in short: as §1

Compound | inhibition [4] [%] | inhibition [5] [%] | inhibition [6] [%] | IC50 [1] [µM] | IC50 [2] [µM] | IC50 [3] [µM] | IC50 [7] [µM]
Oc1cccc(-c2cc(-c3ccoc3)nc3c2Cc2ccccc2-3)c1 | 82.2 | 4.5 | 29.6 | 1.51 | 4.48 | 1.24 | 2.91
c1ccc(-c2cc(-c3ccoc3)nc3c2Cc2ccccc2-3)cc1 | 3.9 | 6.4 | – | 1.09 | 10.8 | 7.05 | 17.4
Oc1cccc(-c2cc(-c3cccnc3)nc3c2Cc2ccccc2-3)c1 | 18.5 | 1.5 | – | 2.8 | 5.19 | 1.87 | 1.17
Oc1cccc(-c2cc(-c3ccco3)nc3c2Cc2ccccc2-3)c1 | 77.5 | 28.9 | 36.9 | 3.75 | 6.27 | 1.58 | 1.07
Oc1ccc(-c2cc(-c3ccccn3)nc3c2Cc2ccccc2-3)cc1 | 14.8 | 0 | – | > 50 | > 50 | > 50 | > 50
Oc1ccccc1-c1cc(-c2ccccn2)nc2c1Cc1ccccc1-2 | 15.2 | 0.5 | – | > 50 | > 50 | > 50 | 29.6
Oc1cccc(-c2cc(-c3ccncc3)nc3c2Cc2ccccc2-3)c1 | 49.5 | 1.3 | – | 4.36 | 2.41 | 1.94 | 1.05

Now from value to compound, other results behind:

inhibition [4] [%] | inhibition [5] [%] | inhibition [6] [%] | Compound | IC50 [1] [µM] | IC50 [2] [µM] | IC50 [3] [µM] | IC50 [7] [µM]
41.3 | 18.7 | 5.7 | c1ccc(-c2cc(-c3ccco3)nc3c2Cc2ccccc2-3)cc1 | 7.74 | 16.6 | > 50 | –
1.8 | 0.4 | – | Oc1ccccc1-c1cc(-c2ccoc2)nc2c1Cc1ccccc1-2 | > 50 | > 50 | > 50 | > 50
75.2 | 0 | 0.9 | Oc1ccccc1-c1cc(-c2ccncc2)nc2c1Cc1ccccc1-2 | 4.7 | 5.78 | 2.18 | 2.44
61.4 | 1.4 | 28 | Oc1ccc(-c2cc(-c3ccoc3)nc3c2Cc2ccccc2-3)cc1 | 6.01 | 5.21 | 1.83 | 2.6
4 | 0 | – | Oc1ccc(-c2cc(-c3cccnc3)nc3c2Cc2ccccc2-3)cc1 | > 50 | > 50 | > 50 | > 50
50.2 | 12.8 | 4.9 | Oc1ccccc1-c1cc(-c2ccsc2)nc2c1Cc1ccccc1-2 | > 50 | > 50 | > 50 | > 50
1.14 | 0 | – | Oc1ccc(-c2cc(-c3ccncc3)nc3c2Cc2ccccc2-3)cc1 | > 50 | > 50 | > 50 | > 50
2.3 | 0 | – | c1ccc(-c2cc(-c3ccncc3)nc3c2Cc2ccccc2-3)cc1 | > 50 | > 50 | 16.4 | > 50
0 | 12.3 | – | c1ccc(-c2cc(-c3ccccn3)nc3c2Cc2ccccc2-3)cc1 | – | – | – | –
3.5 | 2.4 | – | Oc1cccc(-c2cc(-c3ccccn3)nc3c2Cc2ccccc2-3)c1 | > 50 | > 50 | > 50 | > 50
65.5 | 0 | 10.5 | Oc1ccccc1-c1cc(-c2cccnc2)nc2c1Cc1ccccc1-2 | 7.46 | 7.8 | 3.52 | 5.15
